Data as given in ChEMBL document CHEMBL5696442, “Discovery of type II inhibitors of TGFβ-activated kinase 1 (TAK1) and mitogen-activated protein kinase kinase kinase kinase 2 (MAP4K2)” (J Med Chem, 2015).

Experiments:
[1] = target: Focal adhesion kinase 1 (Homo sapiens) (UniProt Q05397); experiment: Inhibition of FAK Lys1 labeling site in human A-375 cells at 0.05 uM by KiNativ Profiling analysis relative to control; format: cell-based
[2] = Inhibition of p70S6K ATP Loop labeling site harbouring GGYGKVFQVR in human A-375 cells at 0.05 uM by KiNativ Profiling analysis relative to control; conditions: condition cancer
[3] = target: T1, Aurora kinase A (Homo sapiens) (UniProt O14965); experiment: Inhibition of AurA ATP Loop labeling site in human A-375 cells at 5 uM by KiNativ Profiling analysis relative to control; format: cell-based
T1 sequence (whole entry): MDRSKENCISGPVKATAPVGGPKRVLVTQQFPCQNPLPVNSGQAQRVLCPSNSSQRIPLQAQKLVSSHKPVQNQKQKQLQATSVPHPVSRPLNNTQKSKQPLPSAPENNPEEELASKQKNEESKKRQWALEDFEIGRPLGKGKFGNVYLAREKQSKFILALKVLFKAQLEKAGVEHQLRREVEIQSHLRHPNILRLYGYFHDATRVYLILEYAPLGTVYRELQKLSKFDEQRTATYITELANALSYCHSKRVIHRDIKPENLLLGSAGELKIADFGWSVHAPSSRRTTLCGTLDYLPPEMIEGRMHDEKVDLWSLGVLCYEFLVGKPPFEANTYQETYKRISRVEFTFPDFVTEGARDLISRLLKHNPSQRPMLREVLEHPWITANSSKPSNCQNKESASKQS
In short: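 Live A375 melanoma cells were treated with compound at 5 or 0.5 μM, then lysed. The lysates were labeled with a lysine-reactive ATP or ADP-biotin probe. Kinase protection from probe labeling was measured by KiNativ.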

[4] = target: Serine/threonine-protein kinase WNK2 (Homo sapiens) (UniProt Q9Y3S1); experiment: Inhibition of Wnk2 ATP Loop labeling site in human A-375 cells at 5 uM by KiNativ Profiling analysis relative to control; format: cell-based
Serine/threonine-protein kinase WNK2 (Homo sapiens), sequence (Q9Y3S1 whole entry): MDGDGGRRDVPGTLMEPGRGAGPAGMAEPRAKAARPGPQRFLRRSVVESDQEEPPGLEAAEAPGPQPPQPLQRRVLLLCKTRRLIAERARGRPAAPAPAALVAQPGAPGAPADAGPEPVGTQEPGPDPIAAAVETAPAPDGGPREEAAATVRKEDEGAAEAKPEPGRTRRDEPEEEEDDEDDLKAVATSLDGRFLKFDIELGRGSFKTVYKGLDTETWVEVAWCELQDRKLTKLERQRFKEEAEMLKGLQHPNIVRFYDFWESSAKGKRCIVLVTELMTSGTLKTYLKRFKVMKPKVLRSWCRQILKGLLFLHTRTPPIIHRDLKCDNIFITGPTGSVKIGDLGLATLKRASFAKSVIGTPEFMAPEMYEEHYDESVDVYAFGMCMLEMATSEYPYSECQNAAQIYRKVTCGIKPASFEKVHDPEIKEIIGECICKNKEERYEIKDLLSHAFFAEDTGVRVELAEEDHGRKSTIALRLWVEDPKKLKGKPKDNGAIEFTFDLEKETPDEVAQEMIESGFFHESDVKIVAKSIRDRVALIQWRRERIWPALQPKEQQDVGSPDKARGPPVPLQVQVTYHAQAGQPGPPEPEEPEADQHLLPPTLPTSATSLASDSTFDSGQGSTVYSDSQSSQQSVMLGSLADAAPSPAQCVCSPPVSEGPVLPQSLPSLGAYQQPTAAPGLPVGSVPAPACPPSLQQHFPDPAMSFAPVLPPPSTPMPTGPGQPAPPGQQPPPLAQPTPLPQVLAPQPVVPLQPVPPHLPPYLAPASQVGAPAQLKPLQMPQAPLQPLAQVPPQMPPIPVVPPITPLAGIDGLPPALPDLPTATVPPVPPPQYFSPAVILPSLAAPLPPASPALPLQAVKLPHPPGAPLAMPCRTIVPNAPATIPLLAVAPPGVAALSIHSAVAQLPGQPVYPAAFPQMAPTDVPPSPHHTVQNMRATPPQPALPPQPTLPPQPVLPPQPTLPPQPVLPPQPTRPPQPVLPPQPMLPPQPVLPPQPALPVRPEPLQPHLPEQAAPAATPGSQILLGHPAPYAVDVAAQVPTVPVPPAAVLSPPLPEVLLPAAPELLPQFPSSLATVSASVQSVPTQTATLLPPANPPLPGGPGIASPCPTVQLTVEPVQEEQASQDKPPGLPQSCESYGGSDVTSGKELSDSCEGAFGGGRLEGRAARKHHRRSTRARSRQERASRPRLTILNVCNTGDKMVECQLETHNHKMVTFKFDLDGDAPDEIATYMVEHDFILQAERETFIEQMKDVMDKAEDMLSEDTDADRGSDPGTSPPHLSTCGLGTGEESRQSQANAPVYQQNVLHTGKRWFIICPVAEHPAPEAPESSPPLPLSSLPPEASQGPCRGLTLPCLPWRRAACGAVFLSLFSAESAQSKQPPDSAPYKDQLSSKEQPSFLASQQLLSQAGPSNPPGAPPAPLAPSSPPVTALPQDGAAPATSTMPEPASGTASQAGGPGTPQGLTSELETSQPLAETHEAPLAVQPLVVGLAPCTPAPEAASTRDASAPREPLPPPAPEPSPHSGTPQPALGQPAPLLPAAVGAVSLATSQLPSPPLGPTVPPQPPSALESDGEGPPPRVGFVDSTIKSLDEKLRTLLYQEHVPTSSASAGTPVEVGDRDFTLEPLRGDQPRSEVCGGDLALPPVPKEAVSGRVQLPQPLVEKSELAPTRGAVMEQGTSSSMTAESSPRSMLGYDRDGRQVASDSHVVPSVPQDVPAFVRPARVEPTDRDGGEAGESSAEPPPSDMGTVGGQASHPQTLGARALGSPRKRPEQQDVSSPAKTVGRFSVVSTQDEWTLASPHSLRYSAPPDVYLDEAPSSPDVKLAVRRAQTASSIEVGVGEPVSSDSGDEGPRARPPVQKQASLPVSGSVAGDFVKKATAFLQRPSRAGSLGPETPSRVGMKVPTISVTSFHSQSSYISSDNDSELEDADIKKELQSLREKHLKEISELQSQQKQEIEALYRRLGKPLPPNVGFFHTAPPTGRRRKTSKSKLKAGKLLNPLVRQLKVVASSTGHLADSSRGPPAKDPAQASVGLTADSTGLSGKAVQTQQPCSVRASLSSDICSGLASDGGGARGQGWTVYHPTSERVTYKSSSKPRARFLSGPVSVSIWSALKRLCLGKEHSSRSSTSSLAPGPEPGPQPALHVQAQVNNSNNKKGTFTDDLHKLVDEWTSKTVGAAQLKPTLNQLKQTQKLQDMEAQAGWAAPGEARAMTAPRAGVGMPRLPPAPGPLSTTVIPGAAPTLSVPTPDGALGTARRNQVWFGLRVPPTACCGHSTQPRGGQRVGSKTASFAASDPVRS

[5] = target: T2, Mitogen-activated protein kinase 12 (Homo sapiens) (UniProt P53778); experiment: Inhibition of p38 gamma Lys2 labeling site in human A-375 cells at 0.05 uM by KiNativ Profiling analysis relative to control; format: cell-based
T2 sequence (whole entry): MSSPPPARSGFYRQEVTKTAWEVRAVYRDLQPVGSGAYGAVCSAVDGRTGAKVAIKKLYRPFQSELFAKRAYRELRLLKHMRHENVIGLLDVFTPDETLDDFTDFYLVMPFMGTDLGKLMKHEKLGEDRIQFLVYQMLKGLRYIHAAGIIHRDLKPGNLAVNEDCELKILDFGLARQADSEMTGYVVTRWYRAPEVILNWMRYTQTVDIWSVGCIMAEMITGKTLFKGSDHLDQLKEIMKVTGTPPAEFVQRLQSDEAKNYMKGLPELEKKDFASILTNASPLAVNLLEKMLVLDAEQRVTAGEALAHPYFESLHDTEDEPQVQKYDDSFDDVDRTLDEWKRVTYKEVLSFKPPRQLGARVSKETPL

[6] = Half life in Swiss albino mouse at 1 mg/kg, iv measured upto 24 hrs by LC/MS/MS analysis; format: ADME, organism-based; conditions: in vivo
In short: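 Male Swiss albino mice. […] Blood was taken into K2EDTA from three mice per time point, from 0 to 24 h. Plasma was precipitated with acetonitrile and analysed by LC/MS/MS (LLOQ 1.138 ng/mL).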

[7] = target: RAC-gamma serine/threonine-protein kinase (Homo sapiens) (UniProt Q9Y243); experiment: Inhibition of AKT3 ATP Loop labeling site in human A-375 cells at 0.05 uM by KiNativ Profiling analysis relative to control; format: cell-based
[8] = target: TRAF2 and NCK-interacting protein kinase (Homo sapiens) (UniProt Q9UKE5); experiment: Inhibition of ZC2/TNIK Lys1 labeling site in human A-375 cells at 0.05 uM by KiNativ Profiling analysis relative to control; format: cell-based
TRAF2 and NCK-interacting protein kinase (Homo sapiens), sequence (Q9UKE5 whole entry, looked up): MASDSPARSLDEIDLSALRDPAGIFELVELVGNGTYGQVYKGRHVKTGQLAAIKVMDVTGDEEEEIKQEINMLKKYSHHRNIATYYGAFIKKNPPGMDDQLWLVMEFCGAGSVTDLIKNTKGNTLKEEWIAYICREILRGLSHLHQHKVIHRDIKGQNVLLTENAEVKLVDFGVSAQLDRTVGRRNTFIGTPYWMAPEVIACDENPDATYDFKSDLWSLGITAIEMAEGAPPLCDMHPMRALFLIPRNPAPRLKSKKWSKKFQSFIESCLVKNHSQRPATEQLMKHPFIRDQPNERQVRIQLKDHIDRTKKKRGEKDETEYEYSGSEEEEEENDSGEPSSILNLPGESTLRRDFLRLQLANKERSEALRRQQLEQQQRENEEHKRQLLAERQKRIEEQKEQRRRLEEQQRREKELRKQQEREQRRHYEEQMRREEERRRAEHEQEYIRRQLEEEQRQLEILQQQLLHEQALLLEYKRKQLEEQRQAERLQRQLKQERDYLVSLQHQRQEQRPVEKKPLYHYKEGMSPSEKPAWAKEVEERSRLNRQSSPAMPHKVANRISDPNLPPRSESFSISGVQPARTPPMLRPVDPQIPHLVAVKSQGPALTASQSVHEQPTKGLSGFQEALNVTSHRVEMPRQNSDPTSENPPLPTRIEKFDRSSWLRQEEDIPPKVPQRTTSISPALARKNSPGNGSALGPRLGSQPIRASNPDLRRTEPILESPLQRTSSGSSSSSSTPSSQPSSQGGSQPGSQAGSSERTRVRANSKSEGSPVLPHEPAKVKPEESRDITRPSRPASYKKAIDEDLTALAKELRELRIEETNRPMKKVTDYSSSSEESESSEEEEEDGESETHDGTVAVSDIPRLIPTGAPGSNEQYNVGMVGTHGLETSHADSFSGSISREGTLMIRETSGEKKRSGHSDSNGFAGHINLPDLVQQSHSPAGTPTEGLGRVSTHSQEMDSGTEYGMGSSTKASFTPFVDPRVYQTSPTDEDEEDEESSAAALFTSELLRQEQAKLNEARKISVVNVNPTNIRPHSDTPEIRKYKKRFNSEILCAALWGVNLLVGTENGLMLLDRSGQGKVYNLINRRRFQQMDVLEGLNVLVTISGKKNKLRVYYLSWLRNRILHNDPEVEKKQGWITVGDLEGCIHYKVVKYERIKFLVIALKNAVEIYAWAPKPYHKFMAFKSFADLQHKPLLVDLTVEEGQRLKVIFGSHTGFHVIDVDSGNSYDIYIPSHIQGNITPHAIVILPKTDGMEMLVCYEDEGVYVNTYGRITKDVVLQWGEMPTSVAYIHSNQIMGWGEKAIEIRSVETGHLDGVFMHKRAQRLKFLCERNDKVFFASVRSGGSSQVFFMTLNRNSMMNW

[9] = target: Protein kinase C alpha type (Homo sapiens) (UniProt P17252); experiment: Inhibition of PKCa Lys2 labeling site in human A-375 cells at 0.05 uM by KiNativ Profiling analysis relative to control; format: cell-based
[10] = target: T3, Mitogen-activated protein kinase 13 (Homo sapiens) (UniProt O15264); experiment: Inhibition of p38 delta Lys2 labeling site in human A-375 cells at 0.5 uM by KiNativ Profiling analysis relative to control; format: cell-based
T3 sequence (whole entry): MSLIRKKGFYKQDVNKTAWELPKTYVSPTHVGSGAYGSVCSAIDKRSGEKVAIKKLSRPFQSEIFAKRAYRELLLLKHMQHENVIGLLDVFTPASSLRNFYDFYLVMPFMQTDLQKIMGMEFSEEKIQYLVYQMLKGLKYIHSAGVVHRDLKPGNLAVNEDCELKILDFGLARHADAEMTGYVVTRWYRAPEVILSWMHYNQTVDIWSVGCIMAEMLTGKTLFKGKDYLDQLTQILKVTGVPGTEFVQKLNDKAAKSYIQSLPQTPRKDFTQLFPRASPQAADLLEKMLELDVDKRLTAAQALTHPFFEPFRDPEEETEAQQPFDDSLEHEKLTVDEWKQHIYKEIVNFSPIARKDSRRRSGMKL

[11] = target: MAP/microtubule affinity-regulating kinase 3 (Homo sapiens) (UniProt P27448); experiment: Inhibition of MARK3 Lys2 labeling site in human A-375 cells at 0.05 uM by KiNativ Profiling analysis relative to control; format: cell-based
MAP/microtubule affinity-regulating kinase 3 (Homo sapiens), sequence (P27448 whole entry, looked up): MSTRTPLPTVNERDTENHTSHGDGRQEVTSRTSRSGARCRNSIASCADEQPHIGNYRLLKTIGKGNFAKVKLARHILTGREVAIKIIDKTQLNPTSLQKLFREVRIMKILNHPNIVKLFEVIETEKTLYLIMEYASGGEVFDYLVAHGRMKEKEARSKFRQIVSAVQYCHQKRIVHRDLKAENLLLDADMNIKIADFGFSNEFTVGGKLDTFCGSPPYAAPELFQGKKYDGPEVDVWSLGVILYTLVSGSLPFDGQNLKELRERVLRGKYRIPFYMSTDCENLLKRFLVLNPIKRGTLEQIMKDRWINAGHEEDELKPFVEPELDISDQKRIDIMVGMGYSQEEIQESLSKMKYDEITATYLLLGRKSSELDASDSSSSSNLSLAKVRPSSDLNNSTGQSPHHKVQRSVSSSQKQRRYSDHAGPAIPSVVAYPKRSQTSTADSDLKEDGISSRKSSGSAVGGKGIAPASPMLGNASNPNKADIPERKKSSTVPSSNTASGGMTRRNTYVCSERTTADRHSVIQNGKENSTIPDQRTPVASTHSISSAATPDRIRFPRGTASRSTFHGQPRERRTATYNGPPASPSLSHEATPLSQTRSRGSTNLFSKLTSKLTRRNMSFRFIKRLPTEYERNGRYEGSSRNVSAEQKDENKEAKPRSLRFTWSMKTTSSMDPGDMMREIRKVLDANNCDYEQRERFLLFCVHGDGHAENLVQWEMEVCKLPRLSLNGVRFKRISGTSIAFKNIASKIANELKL

[12] = target: DNA-PK/Ku70/Ku85 (Homo sapiens) (UniProt P78527+P12956+P13010); experiment: Inhibition of DNAPK ATP labeling site harbouring EHPFLVKGGEDLR in human A-375 cells at 0.5 uM by KiNativ Profiling analysis relative to control; format: cell-based
In short: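 Live A375 melanoma cells were treated with compound at 0.5 or 5 μM, then lysed. Lysates were labeled with a lysine-reactive ATP or ADP-biotin probe. The read-out was protection of each kinase probe-labeling site from labeling, relative to control.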

[13] = target: RAF proto-oncogene serine/threonine-protein kinase (Homo sapiens, UniProt P04049); experiment: Inhibition of RAF1 Lys2 labeling site in human A-375 cells at 0.5 uM by KiNativ Profiling analysis relative to control; format: cell-based
RAF proto-oncogene serine/threonine-protein kinase, sequence (P04049 whole entry): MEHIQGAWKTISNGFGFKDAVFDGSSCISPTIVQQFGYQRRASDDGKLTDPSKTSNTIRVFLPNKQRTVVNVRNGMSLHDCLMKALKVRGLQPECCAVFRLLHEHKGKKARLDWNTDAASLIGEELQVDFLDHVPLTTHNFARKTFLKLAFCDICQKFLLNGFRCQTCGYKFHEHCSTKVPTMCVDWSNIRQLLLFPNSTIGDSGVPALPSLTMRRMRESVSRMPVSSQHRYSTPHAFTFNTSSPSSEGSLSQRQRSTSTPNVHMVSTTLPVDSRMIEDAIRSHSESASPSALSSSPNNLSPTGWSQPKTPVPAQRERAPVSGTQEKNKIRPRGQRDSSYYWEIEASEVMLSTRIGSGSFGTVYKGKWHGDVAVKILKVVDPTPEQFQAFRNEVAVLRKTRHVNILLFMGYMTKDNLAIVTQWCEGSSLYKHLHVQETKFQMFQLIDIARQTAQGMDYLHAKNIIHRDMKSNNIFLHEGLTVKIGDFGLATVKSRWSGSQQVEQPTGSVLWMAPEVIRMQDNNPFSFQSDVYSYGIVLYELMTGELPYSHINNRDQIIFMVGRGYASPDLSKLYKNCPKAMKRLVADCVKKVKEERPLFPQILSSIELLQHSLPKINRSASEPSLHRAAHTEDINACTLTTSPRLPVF

[14] = target: Serine/threonine-protein kinase WNK1 (Homo sapiens) (UniProt Q9H4A3); experiment: Inhibition of Wnk1 ACT labeling site in human A-375 cells at 0.5 uM by KiNativ Profiling analysis relative to control; format: cell-based
[15] = target: Casein kinase II subunit alpha (Homo sapiens) (UniProt P68400); experiment: Inhibition of CK2a1 Protein Kinase Domain in human A-375 cells at 0.5 uM by KiNativ Profiling analysis relative to control; format: cell-based
In short: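 Live A375 melanoma cells were treated with compound at 5 or 0.5 μM. The cells were then lysed, and the lysates were labeled with a lysine-reactive ATP or ADP-biotin acyl probe (KiNativ). Inhibition is the compound's protection of each kinase labeling-site peptide from probe labeling, relative to untreated control.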

| SMILES | inhibition [1] [%] | inhibition at 0.05 µM [2] [%] | inhibition [3] [%] | inhibition [4] [%] | inhibition [5] [%] | t1/2 [6] [h] | inhibition [7] [%] | inhibition [8] [%] | inhibition [9] [%] | inhibition [10] [%] | inhibition [11] [%] | inhibition [12] [%] | inhibition [13] [%] | inhibition [14] [%] | inhibition [15] [%] |
| --- | --- | --- | --- | --- | --- | --- | --- | --- | --- | --- | --- | --- | --- | --- | --- |
| CCN1CCN(Cc2ccc(NC(=O)c3ccc(C)c(Oc4ccnc5[nH]ccc45)c3)cc2C(F)(F)F)CC1 | 1 | 18.9 | 31.4 | 13.1 | 64.9 | 2.03 | -3.9 | 42.6 | 45.3 | 86.2 | 19.5 | 3.2 | 79.2 | 3.9 | 2 |
| CCN1CCN(Cc2ccc(NC(=O)c3ccc(C)c(/C=C/c4cnc5[nH]ccc5c4OC)c3)cc2C(F)(F)F)CC1 | 4.7 | -14.4 | 48.5 | 13.7 | 24.3 | 4.66 | 20.9 | 57.6 | 58 | 25.2 | 11.6 | 13.8 | 82.6 | 6.9 | 12.9 |
